Measured values: ChEMBL document CHEMBL4825665, “Effective degradation of EGFRL858R+T790M mutant proteins by CRBN-based PROTACs through both proteosome and autophagy/lysosome degradation systems” (Eur J Med Chem, 2021)
Calls of active or inactive are those of the source. The calls are words filed in the database; no cut-off is given here.

Legend:
[1] = tested on: Protein cereblon/Epidermal growth factor receptor (Homo sapiens), P00533+Q96SW2 [L858R,T790M]; experiment: Protac activity at CRBN/EGFR L858R/T790M mutant in human NCI-H1975 cells assessed as increase in ratio of LC3B2 to LC3B1 at 30 to 300 nM measured after 16 hrs by Western blot assay; format: cell-based; conditions: dose 30-300 nM
Method in brief: (§1)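 H1975 cells in RPMI 1640 with 10% serum. Autophagy was read by Western blot as the LC3B II/LC3B I ratio. Serum-free medium and rapamycin served as autophagy-inducing positive controls, and rapamycin was also combined with degrader. Where pretreatment applied, compounds were added for 2 h before a 16 h PROTAC treatment.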

[2] = target: T1, Protein cereblon/Epidermal growth factor receptor (Homo sapiens, UniProt P00533+Q96SW2); experiment: Protac activity at CRBN/EGFR in human PC-9 cells assessed as induction of EGFR degradation by Western blot assay; format: cell-based
NCI-H1975 [3] = experiment: Cell cycle arrest in human NCI-H1975 cells expressing EGFR L858R/T790M mutant assessed as decrease of cell population in S phase at […] measured after 48 hrs by RNaseA/propidium iodide staining based flow cytometry; format: functional; conditions: dose lower 0.03 nM
Method in brief: (§2)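 H1975 cells (1 × 10⁵/well, 6-well plates) treated one day after seeding at the indicated concentrations for 48 h. Washed in cold PBS, fixed in cold ethanol at −20 °C for over 24 h, then stained with PI/RNase for 30 min at 37 °C in the dark. Phase distribution measured by flow cytometry.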

[4] = tested on: Protein cereblon/Epidermal growth factor receptor (Homo sapiens), P00533+Q96SW2 [L858R,T790M]; experiment: Protac activity at CRBN/EGFR L858R/T790M mutant in human NCI-H1975 cells assessed as increase in cell doubling time at 100 to 300 nM measured after 4 days by […] staining based fluorescence assay; conditions: dose 100-300 nM, time 4.0 day
[5] = tested on: Protein cereblon/Epidermal growth factor receptor (Homo sapiens), P00533+Q96SW2 [L858R,T790M]; experiment: Protac activity at CRBN/EGFR L858R/T790M mutant in human NCI-H1975 cells assessed as induction of EGFR degradation at 0.3 uM pre-incubated for 2 hrs in the presence of MLN4924 and measured after 16 hrs by Western blot assay; format: cell-based; conditions: time 18.0 hrs
[6] = tested on: Protein cereblon/Epidermal growth factor receptor (Homo sapiens), P00533+Q96SW2 [L858R,T790M]; experiment: Protac activity at CRBN/EGFR L858R/T790M mutant in human NCI-H1975 cells assessed as induction of EGFR degradation at 300 nM pretreated for 24 hrs followed by compound washout and subsequent addition of fresh medium by Western blot assay relative to control; format: cell-based
Method in brief: (§3)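 H1975 cells were treated with 300 nM PROTAC for 24 h. Medium was removed, cells were washed 3 times with PBS, and fresh RPMI 1640 with 10% fetal calf serum was added. Cells were harvested at time points up to 72 h after drug removal, and total EGFR was measured by Western blot.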

PC-9 = experiment: Antiproliferative activity against human PC-9 cells assessed as inhibition of cell growth measured after 72 hrs by CCK-8 assay; format: functional, cell-based; conditions: PC-9, 72 h
Method in brief: (§4)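 Cells seeded at 3000 cells/well in 96-well plates and treated with graded compound concentrations one day later for 72 h. CCK-8 was added for 1–4 h and absorbance read at 450 nm. Lung cancer lines were kept in RPMI 1640 with 10% fetal calf serum at 37 °C and 5% CO₂.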

NCI-H1975 [7] = experiment: Cell cycle arrest in human NCI-H1975 cells expressing EGFR L858R/T790M mutant assessed as increase of cell population in G0/G1 phase at […] measured after 48 hrs by RNaseA/propidium iodide staining based flow cytometry; format: functional; conditions: dose lower 0.03 nM; method in brief: as §2
A549 = experiment: Antiproliferative activity against human A549 cells assessed as inhibition of cell growth measured after 72 hrs by CCK-8 assay; format: functional, cell-based; conditions: A549, 72 h; method in brief: as §4
[8] = tested on: Epidermal growth factor receptor (Homo sapiens), P00533 [L858R,T790M]; experiment: Inhibition of EGFR L858R/T790M mutant phosphorylation in human NCI-H1975 cells at 1 to 100 nM measured after 16 hrs by Western blot assay; format: cell-based; conditions: dose 1-100 nM
Method in brief: (§5)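 Cells seeded at 1-3X10^5/well and treated one day later with compounds at the concentrations and times given. Lysed in RIPA buffer with protease inhibitors. 15 µg protein run on 8% SDS-PAGE, transferred to nitrocellulose, probed for EGFR or phospho-EGFR, ECL detection. Lung lines kept in RPMI 1640 with 10% fetal calf serum, 37 °C, 5% CO2. DC50 is an estimated value. Repeated more than 3 times.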

NCI-H1975 [9] = experiment: Antiproliferative activity against human NCI-H1975 cells assessed as inhibition of cell growth measured after 72 hrs by CCK-8 assay; format: functional, cell-based; conditions: NCI-H1975, 72 h; method in brief: as §4
NCI-H1975 [10] = experiment: Antimigratory activity in human NCI-H1975 cells expressing EGFR L858R/T790M mutant at 500 nM measured after 24 hrs by wound healing assay; format: functional, cell-based
Method in brief: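 H1975 cells seeded in 24-well plates, scratched at confluence with a pipette tip 24 h later and washed three times with PBS. Then incubated with degrader at 300 or 500 nM. Six photos per well taken at set time points, and the uncovered wound area quantified.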

[11] = tested on: Protein cereblon/Epidermal growth factor receptor (Homo sapiens), P00533+Q96SW2 [L858R,T790M]; experiment: Protac activity at CRBN/EGFR L858R/T790M mutant in human NCI-H1975 cells assessed as induction of EGFR degradation at 300 nM incubated for 24 hrs followed by compound washout and measured 72 hrs after drug removal by Western blot assay; format: cell-based; method in brief: as §3
[12] = tested on: Protein cereblon/Epidermal growth factor receptor (Homo sapiens), P00533+Q96SW2 [L858R,T790M]; experiment: Protac activity at CRBN/EGFR L858R/T790M mutant in human NCI-H1975 cells assessed as increase in ratio of LC3B2 to LC3B1 at 30 to 300 nM preincubated for 2 hrs in presence of Rapamycin and measured after 16 hrs by Western blot assay; format: cell-based; conditions: dose 30-300 nM, time 18.0 hrs; method in brief: as §1
[13] = tested on: Protein cereblon/Epidermal growth factor receptor (Homo sapiens), P00533+Q96SW2 [L858R,T790M]; experiment: Protac activity at CRBN/EGFR L858R/T790M mutant in human NCI-H1975 cells assessed as increase in ratio of LC3B2 to LC3B1 under serum starvation condition at 0.3 uM measured after 16 hrs by Western blot assay; format: cell-based; method in brief: as §1
HEK-293T = experiment: Cytotoxicity against human HEK293T cells assessed as inhibition of cell growth measured after 72 hrs by CCK-8 assay; format: cell-based; method in brief: as §4
[14] = target: T1, Protein cereblon/Epidermal growth factor receptor; experiment: Protac activity at CRBN/EGFR in human A549 cells assessed as induction of EGFR degradation by Western blot assay; format: cell-based
[15] = tested on: Protein cereblon/Epidermal growth factor receptor (Homo sapiens), P00533+Q96SW2 [UNDEFINED MUTATION]; experiment: Protac activity at CRBN/EGFR exon19 deletion/T790M mutant in human PC-9 cells transfected with BRCA1 assessed as induction of EGFR degradation at 1 to 1000 nM measured after 16 hrs by Western blot assay; format: cell-based; conditions: dose 1-1000 nM; method in brief: as §5
[16] = target: T1, Protein cereblon/Epidermal growth factor receptor; experiment: Protac activity at CRBN/EGFR in human NCI-H1975 cells assessed as induction of EGFR degradation by Western blot assay; format: cell-based
[17] = tested on: Protein cereblon/Epidermal growth factor receptor (Homo sapiens), P00533+Q96SW2 [L858R,T790M]; experiment: Protac activity at CRBN/EGFR L858R/T790M mutant in human NCI-H1975 cells assessed as induction of EGFR degradation at 0.3 uM pre-incubated for 2 hrs in the presence of Bafilomycin A1 and measured after 16 hrs by Western blot assay; format: cell-based; conditions: time 18.0 hrs

Row | Compound | Activity [1] | DC50 [2] [nM] | Activity (NCI-H1975 [3]) | Activity [4] | Activity [5] | Activity [6] | IC50 (PC-9) [nM] | Activity (NCI-H1975 [7]) | IC50 (A549) [nM] | Activity [8] | IC50 (NCI-H1975 [9]) [nM] | Activity (NCI-H1975 [10]) | Activity [11] | Activity [12] | Activity [13] | IC50 (HEK-293T) [nM] | DC50 [14] | Activity [15] | DC50 [16] [nM] | Activity [17]
1 | C=CC(=O)Nc1cc2c(Nc3ccc(F)c(Cl)c3)ncnc2cc1OCCCN1CCN(C(=O)CCCCCNc2cccc3c2C(=O)N(C2CCC(=O)NC2=O)C3=O)CC1 (stereo not given) | Active | 100 | Active | Active | inactive | Active | 2.6 | Active | > 10000 | Active | 22.1 | Active | Active | Active | Active | > 10000 | Not Active | inactive | 30 | inactive
2 | C=CC(=O)Nc1cc2c(Nc3ccc(F)c(Cl)c3)ncnc2cc1OCCCN1CCN(C(=O)CCCCCCNc2cccc3c2C(=O)N(C2CCC(=O)NC2=O)C3=O)CC1 (stereo not given) | Active | 30 | Active | Active | inactive | Active | 3.94 | Active | > 10000 | Active | 26.5 | Active | Active | Active | Active | > 10000 | Not Active | inactive | < 30 | inactive
